For series [1], the system named is RAW264.7. Kind of series: Anti-inflammatory activity in mouse RAW264.7 cells assessed as LPS-induced nitric oxide production level at 50 uM pre-incubated for 2 hrs before LPS stimulation for 24 hrs by Griess assay relative to untreated control. The series is classed as functional. The gist of the method: (§1)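 Cells pretreated with compound at various concentrations for 2 h, then LPS 0.5 µg/mL added for 24 h; nitrite in medium read with Griess reagent; means ± SD of triplicates.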

Series [2] can be described thus: Cytotoxicity against mouse RAW264.7 cells assessed as cell viability at 50 uM incubated for 24 hrs by Alamar-Blue assay. The series is classed as cell-based. The conditions noted are these: read-out: Activity.
Series [3] deals with RAW264.7. Kind of series: Anti-inflammatory activity in mouse RAW264.7 cells assessed as reduction in LPS-induced nitric oxide production level pre-incubated for 2 hrs before LPS stimulation for 24 hrs by Griess assay relative to untreated control. The series is classed as functional, cell-based. The gist of the method:
as §1
(In general: Griess reagent forms a coloured azo dye with nitrite.)

Series [4] has as its system RAW264.7. Kind of series: Inhibition of LPS-induced iNOS mRNA expression in mouse RAW264.7 cells pre-incubated for 2 hrs before LPS stimulation for 24 hrs by qRT-PCR method. The series is classed as functional, cell-based. Put shortly: (§2)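 Cells pretreated with compound or 10 µM BAY 11-7082 for 2 h, then LPS 0.5 µg/mL for 24 h; total RNA extracted, iNOS mRNA by qRT-PCR normalised to GAPDH.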
Background: In qPCR the cycle at which signal appears reflects the starting amount.

For series [5], the system named is RAW264.7. Kind of series: Inhibition of LPS-induced iNOS protein expression in mouse RAW264.7 cells pre-incubated for 2 hrs before LPS stimulation for 24 hrs by Western blotting method. The series is classed as functional, cell-based. The gist of the method:
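Cells in 6-well plates pretreated (1, 10, 50 µM; BAY 11-7082 10 µM) for 2 h, LPS 0.5 µg/mL 24 h; lysates immunoblotted with anti-iNOS, GAPDH loading control.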
(A western blot detects proteins with antibodies after separation by electrophoresis.)

The subject of series [6] is RAW264.7. Kind of series: Inhibition of LPS-induced IL-1beta mRNA expression in mouse RAW264.7 cells pre-incubated for 2 hrs before LPS stimulation for 24 hrs by qRT-PCR method. The series is classed as functional, cell-based. Put shortly: (§3)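 Cells in 6-well plates pretreated (1, 10, 50 µM; BAY 11-7082 10 µM reference) 2 h before LPS 0.5 µg/mL for 24 h; IL-1b and IL-6 mRNA by qRT-PCR against GAPDH; mean ± SD of three experiments in triplicate.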

The subject of series [7] is RAW264.7. Kind of series: Inhibition of LPS-induced IL-6 mRNA expression in mouse RAW264.7 cells pre-incubated for 2 hrs before LPS stimulation for 24 hrs by qRT-PCR method. The series is classed as functional, cell-based. The gist of the method:
as §3

Series [8] has as its system RAW264.7. Kind of series: Inhibition of LPS-induced IL-6 protein expression in mouse RAW264.7 cells at 1 to 50 uM pre-incubated for 2 hrs before LPS stimulation for 24 hrs by ELISA.
The target in series [9] is T1, NF-kappa-B inhibitor alpha (Mus musculus) (UniProt Q9Z1E3).
T1 sequence (whole entry): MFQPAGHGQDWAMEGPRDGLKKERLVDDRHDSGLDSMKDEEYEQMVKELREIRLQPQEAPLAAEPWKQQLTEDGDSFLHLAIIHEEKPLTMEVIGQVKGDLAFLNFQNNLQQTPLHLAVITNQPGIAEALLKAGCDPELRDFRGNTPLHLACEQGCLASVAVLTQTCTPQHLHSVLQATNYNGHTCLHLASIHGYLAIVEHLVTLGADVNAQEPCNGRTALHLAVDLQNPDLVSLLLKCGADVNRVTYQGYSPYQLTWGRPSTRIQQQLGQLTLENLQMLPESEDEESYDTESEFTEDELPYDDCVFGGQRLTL
Kind of series: Inhibition of LPS-induced IkappaB-alpha degradation in mouse RAW264.7 cells at 1 to 50 uM pre-incubated before LPS stimulation for 5 mins by Western blotting method.

Series [10] concerns the target T1, NF-kappa-B inhibitor alpha (Mus musculus). Kind of series: Inhibition of LPS-induced IkappaB-alpha phosphorylation in mouse RAW264.7 cells at 1 to 50 uM pre-incubated before LPS stimulation for 5 mins by Western blotting method.
For series [11], the target named is RAC-alpha serine/threonine-protein kinase (Mus musculus) (UniProt P31750). Kind of series: Inhibition of LPS-induced AKT phosphorylation in mouse RAW264.7 cells at 1 to 50 uM pre-incubated for 30 mins before LPS stimulation for 30 mins by Western blotting method.
In series [12] the target is MAP kinase p38 (Mus musculus) (UniProt P47811+O08911+Q9WUI1+Q9Z1B7). Kind of series: Inhibition of LPS-induced p38 MAPK phosphorylation in mouse RAW264.7 cells at 1 to 50 uM pre-incubated for 2 hrs before LPS stimulation for 30 min by Western blotting method.
The target in series [13] is Mitogen-activated protein kinase 1 and 3 (ERK2 and ERK1) (Mus musculus) (UniProt P63085+Q63844). Kind of series: Inhibition of LPS-induced ERK1/2 MAPK phosphorylation in mouse RAW264.7 cells at 1 to 50 uM pre-incubated for 2 hrs before LPS stimulation for 30 mins by Western blotting method.
Another series deals with JNK1/JNK2 (Mus musculus) (UniProt Q91Y86+Q9WTU6). Kind of series: Inhibition of LPS-induced JNK1/2 MAPK phosphorylation in mouse RAW264.7 cells at 1 to 50 uM pre-incubated for 2 hrs before LPS stimulation for 30 mins by Western blotting method.
In series [14] the test system is RAW264.7. Kind of series: Inhibition of LPS-induced IL-1beta mRNA expression in mouse RAW264.7 cells at 10 uM pre-incubated for 2 hrs before LPS stimulation for 24 hrs by qRT-PCR method. The series is classed as functional, cell-based. Put shortly:
as §3

The subject of series [15] is RAW264.7. Kind of series: Anti-inflammatory activity in mouse RAW264.7 cells assessed as LPS-induced nitric oxide production level at 10 uM pre-incubated for 2 hrs before LPS stimulation for 24 hrs by Griess assay relative to untreated control. The series is classed as functional. Put shortly:
as §1

The test system of series [16] is RAW264.7. Kind of series: Inhibition of LPS-induced iNOS mRNA expression in mouse RAW264.7 cells at 10 uM pre-incubated for 2 hrs before LPS stimulation for 24 hrs by qRT-PCR method. The series is classed as functional, cell-based. Put shortly: as §2
The subject of series [17] is RAW264.7. Kind of series: Inhibition of LPS-induced IL-6 mRNA expression in mouse RAW264.7 cells at 10 uM pre-incubated for 2 hrs before LPS stimulation for 24 hrs by qRT-PCR method. The series is classed as functional, cell-based. The gist of the method: as §3

For orientation: IC50 means the concentration that inhibits the measured activity by half.

Active and inactive are the calls of the source. The rule behind the calls is not given here.

RAC-alpha serine/threonine-protein kinase (Mus musculus), sequence (P31750 whole entry): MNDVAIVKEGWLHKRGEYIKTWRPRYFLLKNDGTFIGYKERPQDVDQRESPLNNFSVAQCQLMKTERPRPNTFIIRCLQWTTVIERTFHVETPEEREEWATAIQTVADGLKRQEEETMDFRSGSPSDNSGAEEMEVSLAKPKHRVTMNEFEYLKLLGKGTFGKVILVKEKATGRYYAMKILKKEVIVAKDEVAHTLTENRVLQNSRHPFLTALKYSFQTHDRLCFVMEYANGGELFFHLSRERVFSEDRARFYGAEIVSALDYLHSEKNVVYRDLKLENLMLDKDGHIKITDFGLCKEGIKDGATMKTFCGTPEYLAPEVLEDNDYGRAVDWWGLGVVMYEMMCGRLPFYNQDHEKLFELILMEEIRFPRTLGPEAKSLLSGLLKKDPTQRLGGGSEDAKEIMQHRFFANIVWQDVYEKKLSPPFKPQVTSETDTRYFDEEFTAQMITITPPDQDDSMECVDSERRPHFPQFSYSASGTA
JNK1/JNK2 (Mus musculus), sequence (Q91Y86 whole entry, looked up): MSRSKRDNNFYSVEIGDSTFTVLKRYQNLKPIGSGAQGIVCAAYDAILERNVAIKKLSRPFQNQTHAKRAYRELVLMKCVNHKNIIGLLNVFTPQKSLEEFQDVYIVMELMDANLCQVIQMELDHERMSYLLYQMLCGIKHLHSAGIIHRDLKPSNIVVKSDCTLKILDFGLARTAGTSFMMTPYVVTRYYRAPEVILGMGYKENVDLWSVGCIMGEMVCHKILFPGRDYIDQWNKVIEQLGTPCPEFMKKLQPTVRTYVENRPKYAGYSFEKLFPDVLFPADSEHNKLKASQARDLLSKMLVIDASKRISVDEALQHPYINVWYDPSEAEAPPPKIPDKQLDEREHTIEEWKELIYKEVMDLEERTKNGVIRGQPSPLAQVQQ
JNK1/JNK2 (Mus musculus), sequence (Q9WTU6 whole entry, looked up): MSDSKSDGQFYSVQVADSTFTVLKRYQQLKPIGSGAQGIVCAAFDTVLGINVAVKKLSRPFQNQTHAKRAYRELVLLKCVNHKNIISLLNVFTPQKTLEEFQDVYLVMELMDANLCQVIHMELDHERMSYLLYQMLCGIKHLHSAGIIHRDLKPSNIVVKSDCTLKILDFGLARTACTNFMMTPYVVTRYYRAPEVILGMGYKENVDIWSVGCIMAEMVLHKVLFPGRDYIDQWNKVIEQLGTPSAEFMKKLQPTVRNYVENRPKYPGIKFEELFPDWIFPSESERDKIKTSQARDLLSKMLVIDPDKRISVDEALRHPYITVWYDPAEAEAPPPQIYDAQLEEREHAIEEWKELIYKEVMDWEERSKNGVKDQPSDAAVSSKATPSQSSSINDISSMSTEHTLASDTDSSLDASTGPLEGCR
Mitogen-activated protein kinase 1 and 3 (ERK2 and ERK1) (Mus musculus), sequence (P63085 whole entry, looked up): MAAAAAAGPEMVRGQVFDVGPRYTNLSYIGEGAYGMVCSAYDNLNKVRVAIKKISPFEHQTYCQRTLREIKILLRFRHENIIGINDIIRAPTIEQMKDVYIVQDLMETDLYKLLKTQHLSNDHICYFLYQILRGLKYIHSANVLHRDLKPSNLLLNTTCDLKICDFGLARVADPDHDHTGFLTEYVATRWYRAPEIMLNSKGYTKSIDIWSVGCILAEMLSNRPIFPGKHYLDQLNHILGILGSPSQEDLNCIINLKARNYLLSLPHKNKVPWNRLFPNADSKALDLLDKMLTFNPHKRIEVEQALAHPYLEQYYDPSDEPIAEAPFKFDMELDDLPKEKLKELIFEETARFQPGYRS
Mitogen-activated protein kinase 1 and 3 (ERK2 and ERK1) (Mus musculus), sequence (Q63844 whole entry, looked up): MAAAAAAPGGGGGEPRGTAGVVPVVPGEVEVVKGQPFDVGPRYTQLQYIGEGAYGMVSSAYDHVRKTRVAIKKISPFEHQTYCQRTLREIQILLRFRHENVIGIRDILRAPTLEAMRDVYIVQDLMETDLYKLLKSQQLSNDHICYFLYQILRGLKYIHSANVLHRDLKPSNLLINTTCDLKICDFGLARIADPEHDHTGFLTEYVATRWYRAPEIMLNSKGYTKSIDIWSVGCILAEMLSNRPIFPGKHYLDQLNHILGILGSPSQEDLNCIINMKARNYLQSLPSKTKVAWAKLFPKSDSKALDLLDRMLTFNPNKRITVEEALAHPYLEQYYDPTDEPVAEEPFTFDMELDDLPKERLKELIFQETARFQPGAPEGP

With `COc1ccc(/C=C(\C(=O)O)c2ccc(OC)c(OC)c2)cc1OC`, the Activity in the series with RAW264.7 [1] was 120.7%. Further, the viability at 24 h, 50 µM in series [2] came to 106%.
In the case of `COC(=O)c1cc2cc3c(cc2c2cc(OC)c(OC)cc12)OCO3`, the Activity with RAW264.7 [1] came out at 75%. The viability at 24 h, 50 µM in series [2] worked out at 101%.
Take `COC(=O)/C(=C/c1ccc(OC)c(OC)c1)c1ccc(OC)c(OC)c1`: in the series with RAW264.7 [1], the Activity is 3.9%. Further, the viability at 24 h, 50 µM in [2] was 114%. Moreover, in the series on RAW264.7 [3], the half-maximal inhibitory concentration (IC50) was 5.05 µM. The inhibition result with RAW264.7 [4], with RAW264.7 [5], in the series with RAW264.7 [6] and in the series on RAW264.7 [7] was “Dose-dependent effect” in each case. Besides, the inhibition result (in the series with RAW264.7 [8]; in series [9]; in [10]; in series [11]; in series [12]) was “Active” in each case. Besides, the inhibition result (in series [13]; at JNK1/JNK2 (Mus musculus)) was “inactive” in each case.
In the case of `CCN(CC)C(=O)c1cc2cc(OC)c(OC)cc2c2cc(OC)c(OC)cc12`, the Activity in the series with RAW264.7 [1] is on record as 39.8%. In addition, the viability at 24 h, 50 µM in series [2] is 94.7%. Also, the half-maximal inhibitory concentration (IC50) in the series on RAW264.7 [3] is 20.3 µM.
Take `CCN(CC)C(=O)/C(=C/c1ccc(OC)c(OC)c1)c1ccc(OC)c(OC)c1`: the Activity with RAW264.7 [1] is on record as 92.7%. The viability at 24 h, 50 µM in series [2] is 111%.
On to `COc1cc2cc(C#N)c3cc(OC)c(OC)cc3c2cc1OC`, for which the Activity in the series on RAW264.7 [1] was found to be 108.8%. The viability at 24 h, 50 µM in series [2] stood at 102%.
Consider `COC(=O)/C(=C/c1ccc(OC)c(OC)c1)c1ccc(OC)cc1`, for which the Activity in the series with RAW264.7 [1] is on record as 45.5%. Besides, the viability at 24 h, 50 µM in series [2] was 66.7%. Besides, the IC50 with RAW264.7 [3] was 37.3 µM.
As for `COc1ccc(/C=C(/C(=O)O)c2ccc(OC)c(OC)c2)cc1OC`, the Activity with RAW264.7 [1] stood at 64.3%. The viability at 24 h, 50 µM in series [2] was determined as 121%.
Regarding `COC(=O)c1cc2cc(OC)c(OC)cc2c2cc(OC)c(OC)cc12`, the Activity in the series with RAW264.7 [1] was found to be 45.3%. The viability at 24 h, 50 µM in series [2] was 101%.
`COC(=O)/C(=C\c1ccc2c(c1)OCO2)c1ccc(OC)c(OC)c1`: in the series on RAW264.7 [1], the Activity was determined as 79%. For the same compound, the viability at 24 h, 50 µM in series [2] turned out to be 56.1%.
For the compound `COC(=O)c1cc2cc(OC)ccc2c2cc(OC)c(OC)cc12`, in the series with RAW264.7 [1], the Activity is reported as 48.8%. Besides, the viability at 24 h, 50 µM in series [2] turned out to be 99.3%.
Take `COc1cc2c(C(=O)O)cc3cc4c(cc3c2cc1OC)OCO4`: the Activity in the series with RAW264.7 [1] came to 53.1%. Further, the viability at 24 h, 50 µM in [2] turned out to be 107%.
The like results for `COC(=O)c1cc2cc(OC)c(OC)cc2c2cc(OC)ccc12` were, in that order, 83% and 99.7%.
The corresponding values for `COc1ccc(/C=C(\C#N)c2ccc(OC)c(OC)c2)cc1OC` are 46.7% and 96.7%.
Consider `COc1ccc(/C(=C/c2ccc3c(c2)OCO3)C(=O)O)cc1OC`, for which the Activity in the series on RAW264.7 [1] is recorded as 106.9%. Moreover, the viability at 24 h, 50 µM in series [2] was 103%.
The corresponding values for `COc1cc2cc(C(=O)O)c3cc(OC)c(OC)cc3c2cc1OC` are 78.2% and 101%.
As to `COC(=O)/C(=C/c1cccc(OC)c1)c1ccc(OC)c(OC)c1`, the Activity with RAW264.7 [1] is on record as 84.6%. Further, the viability at 24 h, 50 µM in series [2] was found to be 76.5%.
The like results for `COC(=O)/C(=C/c1ccc2c(c1)OCO2)c1ccc(OC)c(OC)c1` were, in that order, 109.2% and 88%.
The corresponding values for `COc1ccc(/C(=C\c2ccc3c(c2)OCO3)C(=O)O)cc1OC` are 86% and 123%.
For `Cc1ccc(S(=O)(=O)/C=C/C#N)cc1`, the inhibition entry with RAW264.7 [14], in the series on RAW264.7 [16] and with RAW264.7 [17] was “Active” in each case. The Activity in the series with RAW264.7 [15] is 1.2%.
Consider `COC(=O)/C(=C\c1ccc(OC)c(OC)c1)c1ccc(OC)c(OC)c1`, for which, in the series on RAW264.7 [1], the Activity came out at 98.7%. The viability at 24 h, 50 µM in series [2] came to 91.1%.

The record behind these values is ChEMBL document CHEMBL3797147, “Nitric oxide production inhibition and mechanism of phenanthrene analogs in lipopolysaccharide-stimulated RAW264.7 macrophages” (Bioorg Med Chem Lett, 2016).
